Data: ChEMBL document CHEMBL3352424, “Synthesis, biological evaluation and 3D-QSAR study of hydrazide, semicarbazide and thiosemicarbazide derivatives of 4-(adamantan-1-yl)quinoline as anti-tuberculosis agents” (Eur J Med Chem, 2014)
pIC50: −log10 of the molar value. In brackets after ≈: the same amount, converted by molar mass.

Columns and labels:
L929 = assay: Cytotoxicity against mouse L929 cells assessed as reduction in cell viability up to 200 ug/ml after 5 days by MTT assay; assay type: cell-based; details: l929, 120 h
Method in brief: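 MTT viability assay in mouse fibroblasts, run on compounds active against TB, with 200 µg/mL as the highest test concentration.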

[1] = test system: Mycobacterium tuberculosis; assay: Antitubercular activity against Mycobacterium tuberculosis H37Rv strain by BACTEC 460 radiometric assay; assay type: functional, organism-based
[2] = test system: Mycobacterium tuberculosis; assay: Antitubercular activity against Mycobacterium tuberculosis H37Rv strain at 6.25 ug/ml by microplate alamar blue assay; assay type: functional

Row | Structure (SMILES) | Activity (L929) | pIC50 [1] | MIC90 [1] [µg/mL] | inhibition at 6.25 µg/mL [2] [%] | MIC99 [1] [µg/mL]
1 | O=C(NNC(=O)c1cc(C23CC4CC(CC(C4)C2)C3)c2ccccc2n1)c1cccnc1 | Non-toxic | 5.29 | 6.25 (≈ 14.7 µM) | 74 | 
2 | O=C(NNC(=S)Nc1ccccc1C(F)(F)F)c1cc(C23CC4CC(CC(C4)C2)C3)c2ccccc2n1 | Non-toxic | 5.54 | 6.25 (≈ 11.9 µM) | 79 | 
3 | COc1cc(NC(=S)NNC(=O)c2cc(C34CC5CC(CC(C5)C3)C4)c3ccccc3n2)cc(OC)c1OC | Non-toxic | 4.84 | 6.25 (≈ 11.4 µM) | 46 | 
4 | CCCCCNC(=O)NNC(=O)c1cc(C23CC4CC(CC(C4)C2)C3)c2ccccc2n1 | Non-toxic | 4.93 | 6.25 (≈ 14.4 µM) | 55 | 
5 | CCCCCCCCCCCCCCCCNC(=O)NNC(=O)c1cc(C23CC4CC(CC(C4)C2)C3)c2ccccc2n1 | Non-toxic | 4.25 | 6.25 (≈ 10.6 µM) | 16 | 
6 | CCCCCCNC(=O)NNC(=O)c1cc(C23CC4CC(CC(C4)C2)C3)c2ccccc2n1 | Non-toxic | 4.80 | 6.25 (≈ 13.9 µM) | 47 | 
7 | O=C(NNC(=O)c1ccco1)c1cc(C23CC4CC(CC(C4)C2)C3)c2ccccc2n1 | Non-toxic |  | 6.25 (≈ 15 µM) | 0 | 
8 | C=CCCCCCCCCC(=O)NNC(=O)c1cc(C23CC4CC(CC(C4)C2)C3)c2ccccc2n1 | Non-toxic | 4.89 | 6.25 (≈ 12.8 µM) | 50 | 
9 | O=C(NNC(=S)NCCc1ccccc1)c1cc(C23CC4CC(CC(C4)C2)C3)c2ccccc2n1 | Non-toxic | 4.84 | 6.25 (≈ 12.9 µM) | 47 | 
10 | CCCCCCCCCCC(=O)NNC(=O)c1cc(C23CC4CC(CC(C4)C2)C3)c2ccccc2n1 | Non-toxic | 4.57 | 6.25 (≈ 12.8 µM) | 32 | 
11 | O=C(NNC(=O)c1c(F)c(F)c(F)c(F)c1F)c1cc(C23CC4CC(CC(C4)C2)C3)c2ccccc2n1 | Non-toxic | 5.78 | 6.25 (≈ 12.1 µM) | 88 | 
12 | O=C(NNC(=S)Nc1ccc([N+](=O)[O-])cc1)c1cc(C23CC4CC(CC(C4)C2)C3)c2ccccc2n1 | Non-toxic | 6.10 | 6.25 (≈ 12.5 µM) | 94 | 
13 | COc1ccc(C)cc1NC(=S)NNC(=O)c1cc(C23CC4CC(CC(C4)C2)C3)c2ccccc2n1 | Non-toxic | 4.04 | 6.25 (≈ 12.5 µM) | 12 | 
14 | O=C(NNC(=O)c1cc(C23CC4CC(CC(C4)C2)C3)c2ccccc2n1)NC1CCCCCCCCCCC1 | Non-toxic | 5.75 | 6.25 (≈ 11.8 µM) | 87 | 
15 | NNC(=O)c1ccncc1 [ISONIAZID] |  |  |  |  | 0.1 (≈ 0.729 µM)
16 | C=CCNC(=S)NNC(=O)c1cc(C23CC4CC(CC(C4)C2)C3)c2ccccc2n1 | Non-toxic | 5.39 | 6.25 (≈ 14.9 µM) | 77 | 
17 | CO[C@H]1/C=C/O[C@@]2(C)Oc3c(C)c(O)c4c(O)c(c(/C=N/N5CCN(C)CC5)c(O)c4c3C2=O)NC(=O)/C(C)=C\C=C\[C@H](C)[C@H](O)[C@@H](C)[C@@H](O)[C@@H](C)[C@H](OC(C)=O)[C@@H]1C [RIFAMPIN] |  |  |  | 99 | 0.2 (≈ 0.243 µM)
18 | COc1ccc(OC)c(NC(=S)NNC(=O)c2cc(C34CC5CC(CC(C5)C3)C4)c3ccccc3n2)c1 | Non-toxic | 5.55 | 6.25 (≈ 12.1 µM) | 81 | 
19 | O=C(NNC(=O)c1cc(C23CC4CC(CC(C4)C2)C3)c2ccccc2n1)NC12CC3CC(CC(C3)C1)C2 | Non-toxic | 4.61 | 6.25 (≈ 12.5 µM) | 34 | 
20 | CCc1cccc(CC)c1NC(=O)NNC(=O)c1cc(C23CC4CC(CC(C4)C2)C3)c2ccccc2n1 | Non-toxic | 4.47 | 6.25 (≈ 12.6 µM) | 27 | 
21 | CC(=O)NNC(=O)c1cc(C23CC4CC(CC(C4)C2)C3)c2ccccc2n1 | Non-toxic | 3.49 | 6.25 (≈ 17.2 µM) | 5 | 
22 | COc1ccc(NC(=O)NNC(=O)c2cc(C34CC5CC(CC(C5)C3)C4)c3ccccc3n2)cc1 | Non-toxic | 5.43 | 6.25 (≈ 13.3 µM) | 78 | 
23 | O=C(NNC(=O)c1cc(C23CC4CC(CC(C4)C2)C3)c2ccccc2n1)NC1CCCC1 | Non-toxic | 5.56 | 6.25 (≈ 14.4 µM) | 84 | 
24 | O=C(NNC(=O)c1cc(C23CC4CC(CC(C4)C2)C3)c2ccccc2n1)c1ccccc1 | Non-toxic | 3.97 | 6.25 (≈ 14.7 µM) | 12 | 

Row | Structure (SMILES) | Activity (L929) | pIC50 [1] | MIC90 [1] [µg/mL] | inhibition at 6.25 µg/mL [2] [%] | MIC99 [1] [µg/mL]
25 | O=C(NNC(=O)c1cc(C23CC4CC(CC(C4)C2)C3)c2ccccc2n1)c1cccc(C(F)(F)F)c1 | Non-toxic | 5.24 | 6.25 (≈ 12.7 µM) | 69 | 
26 | CCNC(=S)NNC(=O)c1cc(C23CC4CC(CC(C4)C2)C3)c2ccccc2n1 | Non-toxic | 5.23 | 6.25 (≈ 15.3 µM) | 72 | 
27 | CC(C)(C)NC(=S)NNC(=O)c1cc(C23CC4CC(CC(C4)C2)C3)c2ccccc2n1 | Non-toxic | 5.80 | 6.25 (≈ 14.3 µM) | 90 | 
28 | O=C(NNC(=O)C12CC3CC(CC(C3)C1)C2)c1cc(C23CC4CC(CC(C4)C2)C3)c2ccccc2n1 | Non-toxic | 5.71 | 6.25 (≈ 12.9 µM) | 87 | 
29 | O=C(NNC(=O)c1cccs1)c1cc(C23CC4CC(CC(C4)C2)C3)c2ccccc2n1 | Non-toxic | 3.83 | 6.25 (≈ 14.5 µM) | 9 | 
30 | CCc1ccccc1NC(=S)NNC(=O)c1cc(C23CC4CC(CC(C4)C2)C3)c2ccccc2n1 | Non-toxic | 5.80 | 6.25 (≈ 12.9 µM) | 89 | 
31 | O=C(NNC(=S)Nc1cccc2ccccc12)c1cc(C23CC4CC(CC(C4)C2)C3)c2ccccc2n1 | Non-toxic | 4.80 | 6.25 (≈ 12.3 µM) | 44 | 
32 | O=C(NNC(=S)NC1CCCCC1)c1cc(C23CC4CC(CC(C4)C2)C3)c2ccccc2n1 | Non-toxic |  | 6.25 (≈ 13.5 µM) | 0 | 
33 | O=C(NNC(=O)c1cccc2ccccc12)c1cc(C23CC4CC(CC(C4)C2)C3)c2ccccc2n1 | Non-toxic | 5.35 | 6.25 (≈ 13.1 µM) | 88 | 
34 | O=C(NNC(=O)c1cc(C23CC4CC(CC(C4)C2)C3)c2ccccc2n1)c1ccncc1 | Non-toxic | 4.94 | 6.25 (≈ 14.7 µM) | 56 | 
35 | COc1cc(NC(=O)NNC(=O)c2cc(C34CC5CC(CC(C5)C3)C4)c3ccccc3n2)cc(OC)c1OC | Non-toxic | 4.38 | 6.25 (≈ 11.8 µM) | 22 | 
36 | O=C(NNC(=O)c1cc(C23CC4CC(CC(C4)C2)C3)c2ccccc2n1)Nc1ccc(F)cc1 | Non-toxic | 5.19 | 6.25 (≈ 13.6 µM) | 68 | 
37 | O=C(NNC(=S)Nc1ccc([N+](=O)[O-])cc1Cl)c1cc(C23CC4CC(CC(C4)C2)C3)c2ccccc2n1 | Non-toxic | 6.31 | 6.25 (≈ 11.7 µM) | 96 | 
38 | O=C(NNC(=S)Nc1ccc(OC(F)(F)F)cc1)c1cc(C23CC4CC(CC(C4)C2)C3)c2ccccc2n1 | Non-toxic | 5.84 | 6.25 (≈ 11.6 µM) | 89 | 
39 | O=C(NNC(=O)c1cc(C23CC4CC(CC(C4)C2)C3)c2ccccc2n1)c1ccc2ccccc2c1 | Non-toxic | 5.33 | 6.25 (≈ 13.1 µM) | 90 | 
40 | O=C(NNC(=S)Nc1cccc(Cl)c1Cl)c1cc(C23CC4CC(CC(C4)C2)C3)c2ccccc2n1 | Non-toxic | 5.38 | 6.25 (≈ 11.9 µM) | 74 | 
41 | O=C(NNC(=S)Nc1ccccc1)c1cc(C23CC4CC(CC(C4)C2)C3)c2ccccc2n1 | Non-toxic | 4.00 | 6.25 (≈ 13.7 µM) | 12 | 
42 | Cc1cccc(C)c1NC(=S)NNC(=O)c1cc(C23CC4CC(CC(C4)C2)C3)c2ccccc2n1 | Non-toxic | 4.91 | 6.25 (≈ 12.9 µM) | 51 | 
43 | CCCCOc1ccc(NC(=O)NNC(=O)c2cc(C34CC5CC(CC(C5)C3)C4)c3ccccc3n2)cc1 | Non-toxic | 5.11 | 6.25 (≈ 12.2 µM) | 61 | 
44 | O=C(NNC(=S)Nc1cc(Cl)ccc1Cl)c1cc(C23CC4CC(CC(C4)C2)C3)c2ccccc2n1 | Non-toxic | 4.80 | 6.25 (≈ 11.9 µM) | 43 | 
45 | O=C(NNC(=O)N1CCOCC1)c1cc(C23CC4CC(CC(C4)C2)C3)c2ccccc2n1 | Non-toxic | 3.33 | 6.25 (≈ 14.4 µM) | 3 | 
46 | CC(C)(C)c1ccc(NC(=O)NNC(=O)c2cc(C34CC5CC(CC(C5)C3)C4)c3ccccc3n2)cc1 | Non-toxic | 4.65 | 6.25 (≈ 12.6 µM) | 37 | 
47 | Cc1cc(C)c(NC(=O)NNC(=O)c2cc(C34CC5CC(CC(C5)C3)C4)c3ccccc3n2)c(C)c1 | Non-toxic | 5.41 | 6.25 (≈ 12.9 µM) | 77 | 
48 | O=C(NNC(=O)c1cc(C23CC4CC(CC(C4)C2)C3)c2ccccc2n1)Nc1cccc(F)c1 | Non-toxic | 5.42 | 6.25 (≈ 13.6 µM) | 78 | 
